Laboratory results from ChEMBL document CHEMBL1125107, “Cephalosporin 3'-quinolone esters with a dual mode of action” (J Med Chem, 1990).
≈ marks a conversion by molar mass, not a printed value.

How the values were obtained:
Staphylococcus aureus [1] = assay: Minimum inhibitory concentration against Staphylococcus aureus 95 (Methicillin-resistant, high-level beta-lactamase producer); type: functional
How it was run: (§1)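 Serial 2-fold broth dilution in Mueller-Hinton broth, run by standard methodology; read-out is the minimum inhibitory concentration (MIC).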

Proteus vulgaris [2] = assay: Minimum inhibitory concentration against Proteus vulgaris 1028 BC (Class Ic beta-lactamase overproducer); type: functional
How it was run: (§2)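 Broth MIC determination: serial 2-fold dilutions in Mueller-Hinton broth by standard methodology; the lowest concentration inhibiting growth is reported as the MIC, in nmol/mL.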

Streptococcus pneumoniae [3] = assay: Minimum inhibitory concentration against Streptococcus pneumoniae 6301; type: functional; how it was run: as §2
Pseudomonas aeruginosa [4] = assay: Minimum inhibitory concentration against Pseudomonas aeruginosa ATCC 27853; type: functional; how it was run: as §2
Pseudomonas aeruginosa [5] = assay: Evaluated for the minimum inhibitory concentration against Pseudomonas aeruginosa 18S/H (Class Id beta-lactamase overproducer); type: functional
How it was run: (§3)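 MIC by serial 2-fold dilution in Mueller-Hinton broth; results given as minimum inhibitory concentrations (nmol/mL).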

Streptococcus pyogenes [6] = assay: Minimum inhibitory concentration against Streptococcus pyogenes 4; type: functional; how it was run: as §2
Proteus vulgaris [7] = assay: Evaluated for the minimum inhibitory concentration against Proteus vulgaris 1028 BC (Class Ic beta-lactamase overproducer; type: functional; how it was run: as §3
[8] = Evaluated for its stability in human serum at 37 degrees Celsius as determined by HPLC analysis; type: ADME, organism-based
How it was run: (§4)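 Compound solutions incubated at 37 °C, sampled at intervals; remaining starting material quantified by HPLC on PRP-1 column, UV 286 nm, mobile phase 0.01 M tetradecyltrimethylammonium bromide in 60% 0.067 M pH 7.4 phosphate buffer/40% acetonitrile; half-life reported.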

[9] = Evaluated for its stability in phosphate buffer, pH 7.4 at 37 degrees Celsius as determined by HPLC analysis; type: physicochemical; how it was run: as §4
Escherichia coli [10] = assay: Evaluated for the in vivo activity in mice against Escherichia coli 257; type: functional
[11] = Evaluated for its stability in rat serum at 37 degrees Celsius as determined by HPLC analysis; type: ADME, organism-based; how it was run: as §4
[12] = Evaluated for its stability in dog serum at 37 degrees Celsius as determined by HPLC analysis; type: ADME, organism-based, Canis lupus familiaris; how it was run: as §4
Escherichia coli [13] = assay: Evaluated for the minimum inhibitory concentration against Escherichia coli UB 1005; type: functional; how it was run: as §3
[14] = Evaluated for its stability in phosphate buffer, pH 6.5 at 37 degrees Celsius as determined by HPLC analysis; type: physicochemical; how it was run: as §4
[15] = Evaluated for its stability in rat blood at 37 degrees Celsius as determined by HPLC analysis; type: ADME, organism-based; how it was run: as §4
Streptococcus pyogenes [16] = assay: Evaluated for the in vivo activity in mice against streptococcus pyogenes 4; type: functional
Pseudomonas aeruginosa [17] = assay: Evaluated for the minimum inhibitory concentration against Pseudomonas aeruginosa 18S/H ( Class Id beta-lactamase overproducer); type: functional; how it was run: as §3
[18] = Evaluated for its stability in monkey serum at 37 degrees Celsius as determined by HPLC analysis; type: ADME, cell-free; settings: simiiformes; how it was run: as §4
[19] = Evaluated for its stability in Mueller-Hinton broth at 37 degrees Celsius as determined by HPLC analysis; type: physicochemical; how it was run: as §4
[20] = Evaluated for its stability in dog blood at 37 degrees Celsius as determined by HPLC analysis; type: ADME, organism-based, Canis lupus familiaris; how it was run: as §4
Streptococcus pneumoniae [21] = assay: Evaluated for in Vitro activity against Streptococcus pneumoniae 6301; type: functional; settings: read-out: MIC; how it was run: as §3
Escherichia coli [22] = assay: Evaluated for in Vitro activity against Escherichia coli DC-O; type: functional; settings: read-out: MIC; how it was run: as §3
Micrococcus luteus = assay: Evaluated for in Vitro activity against Micrococcus luteus PCI; type: functional; settings: read-out: MIC; how it was run: as §3
Staphylococcus aureus [23] = assay: In vitro antibacterial activity was determined against Staphylococcus aureus ATCC 29213 ( inducible, low level beta-lactamase producer); type: functional; how it was run: as §2
Streptococcus pneumoniae [24] = assay: In vitro antibacterial activity was determined against Streptococcus pneumoniae 6301; type: functional; how it was run: as §2
Proteus mirabilis = assay: In vitro antibacterial activity was determined against Proteus mirabilis 90; type: functional; how it was run: as §3
Staphylococcus aureus [25] = assay: In vitro antibacterial activity was determined against Staphylococcus aureus 95 (Methicillin-resistant, high-level beta-lactamase producer); type: functional; how it was run: as §1
Enterococcus faecalis = assay: In vitro antibacterial activity was determined against Enterococcus faecalis ATCC 29212; type: functional; how it was run: as §3
Pseudomonas aeruginosa [26] = assay: In vitro antibacterial activity was determined against Pseudomonas aeruginosa 18S/H ( Class Id beta-lactamase overproducer); type: functional; how it was run: as §2
Streptococcus pyogenes [27] = assay: In vitro antibacterial activity was determined against Streptococcus pyogenes 4; type: functional; how it was run: as §2
Escherichia coli [28] = assay: In vitro antibacterial activity was determined against Escherichia coli TEM-1 (TEM-1 (class IIIa) beta-lactamase producer); type: functional; how it was run: as §3
Proteus vulgaris [29] = assay: In vitro antibacterial activity was determined against Proteus vulgaris 1028 BC ( Class Ic beta-lactamase overproducer; type: functional; how it was run: as §3
Citrobacter freundii = assay: In vitro antibacterial activity was determined against Citrobacter freundii BS-16; type: functional; how it was run: as §3
Enterobacter cloacae [30] = assay: In vitro antibacterial activity was determined against Enterobacter cloacae P99; type: functional; how it was run: as §3
Staphylococcus aureus [31] = assay: In vitro antibacterial activity was determined against Staphylococcus aureus 1059B ( inducible, high level beta-lactamase producer); type: functional; how it was run: as §2
Pseudomonas aeruginosa [32] = assay: In vitro antibacterial activity was determined against Pseudomonas aeruginosa ATCC 27853; type: functional; how it was run: as §2
Escherichia coli [33] = assay: In vitro antibacterial activity was determined against Escherichia coli UB 1005; type: functional; how it was run: as §3
Serratia marcescens = assay: In vitro antibacterial activity was determined against Serratia marcescens 1071; type: functional; how it was run: as §2
Proteus vulgaris [34] = assay: Evaluated for the minimum inhibitory concentration against Proteus vulgaris 1028 BC; type: functional; how it was run: as §1
Enterobacter cloacae [35] = assay: Evaluated for the minimum inhibitory concentration against Enterobacter cloacae P99 ( Class Ia beta-lactamase overproducer); type: functional; how it was run: as §3

Row | Structure (SMILES) | MIC (Staphylococcus aureus [1]) | MIC (Proteus vulgaris [2]) | MIC (Streptococcus pneumoniae [3]) | MIC (Pseudomonas aeruginosa [4]) | MIC (Pseudomonas aeruginosa [5]) | MIC (Streptococcus pyogenes [6]) | MIC (Proteus vulgaris [7]) | MIC (Pseudomonas aeruginosa [17]) | also measured
1 | CCn1cc(C(=O)OCC2=C(C(=O)O)N3C(=O)[C@@H](NC(=O)Cc4cccs4)C3SC2)c(=O)c2cc(F)c(N3CCN(C=O)CC3)cc21 (some centres undefined) | 4 µg/mL (≈ 5.85 µM) | 4 µg/mL (≈ 5.85 µM) | 0.063 µg/mL (≈ 0.0921 µM) | > 128 µg/mL | 16 µg/mL (≈ 23.4 µM) | – | – | – | –
2 | O=C(O)c1cn(-c2ccc(F)cc2)c2cc3c(cc2c1=O)OCO3 | 1 µg/mL (≈ 3.06 µM) | – | 64 µg/mL (≈ 196 µM) | – | 0.5 µg/mL (≈ 1.53 µM) | > 128 µg/mL | 0.5 µg/mL (≈ 1.53 µM) | – | –
3 | CCn1cc(C(=O)OCC2=C(C(=O)O)N3C(=O)[C@@H](NC(=O)Cc4cccs4)C3SC2)c(=O)c2cc3c(cc21)OCO3 (some centres undefined) | 4 µg/mL (≈ 6.69 µM) | 0.25 µg/mL (≈ 0.418 µM) | – | > 128 µg/mL | 8 µg/mL (≈ 13.4 µM) | – | – | – | –
4 | CO/N=C(/C(=O)N[C@@H]1C(=O)N2C(C(=O)O)=C(COC(=O)c3cn(CCF)c4c(F)c(N5CCN(C)CC5)c(F)cc4c3=O)CSC12)c1csc(N)n1 (some centres undefined) | 2 µg/mL (≈ 2.62 µM) | 0.25 µg/mL (≈ 0.327 µM) | < 0.008 µg/mL | 8 µg/mL (≈ 10.5 µM) | – | 0.031 µg/mL (≈ 0.0405 µM) | – | 4 µg/mL (≈ 5.23 µM) | half-life [8]: 6.3 h; half-life [9]: 3 h; ED50 (Escherichia coli [10]): 1.8 mg/kg; half-life [11]: 4.5 h; half-life [12]: 3.9 h; MIC (Escherichia coli [13]): 0.12 µg/mL (≈ 0.157 µM); half-life [14]: 6.9 h; half-life [15]: 5.8 h; ED50 (Streptococcus pyogenes [16]): 8.8 mg/kg; half-life [18]: 5.7 h; half-life [19]: 3.4 h; half-life [20]: 3.4 h; MIC (Streptococcus pneumoniae [21]): 0.0187 µM (≈ 0.0143 µg/mL); MIC (Escherichia coli [22]): 0.299 µM (≈ 0.229 µg/mL); MIC (Micrococcus luteus): 0.0746 µM (≈ 0.0571 µg/mL)
5 | CCn1cc(C(=O)OCC2=C(C(=O)O)N3C(=O)[C@@H](NC(=O)COc4ccccc4)C3SC2)c(=O)c2cc(F)c(-n3cccc3)cc21 (some centres undefined) | 0.5 µg/mL (≈ 0.773 µM) | 16 µg/mL (≈ 24.7 µM) | 2 µg/mL (≈ 3.09 µM) | > 128 µg/mL | 128 µg/mL (≈ 198 µM) | 2 µg/mL (≈ 3.09 µM) | – | – | –
6 | CCn1cc(C(=O)OCC2=C(C(=O)O)N3C(=O)[C@@H](NC(=O)COc4ccccc4)C3SC2)c(=O)c2cc(F)c(N3CCCC3)cc21 (some centres undefined) | 0.5 µg/mL (≈ 0.768 µM) | – | < 0.008 µg/mL | > 128 µg/mL | 32 µg/mL (≈ 49.2 µM) | – | 32 µg/mL (≈ 49.2 µM) | – | –
7 | CCn1cc(C(=O)OCC2=C(C(=O)O)N3C(=O)[C@@H](NC(=O)/C(=N/OC)c4csc(N)n4)C3SC2)c(=O)c2cc(F)c(N3CCN(C=O)CC3)cc21 (some centres undefined) | 8 µg/mL (≈ 10.8 µM) | 8 µg/mL (≈ 10.8 µM) | – | > 128 µg/mL | 32 µg/mL (≈ 43.1 µM) | – | – | – | –
8 | CCn1cc(C(=O)O)c(=O)c2cc(F)c(N3CCCC3)cc21 | 0.063 µg/mL (≈ 0.207 µM) | – | > 128 µg/mL | > 128 µg/mL | – | – | 1 µg/mL (≈ 3.29 µM) | 128 µg/mL (≈ 421 µM) | –
9 | CCn1cc(C(=O)OCC2=C(C(=O)O)N3C(=O)[C@@H](NC(=O)/C(=N/OC)c4csc(N)n4)C3SC2)c(=O)c2cc(F)c(N3CCSCC3)cc21 (some centres undefined) | 0.5 µg/mL (≈ 0.683 µM) | – | 0.016 µg/mL (≈ 0.0219 µM) | 128 µg/mL (≈ 175 µM) | 8 µg/mL (≈ 10.9 µM) | < 0.008 µg/mL | 2 µg/mL (≈ 2.73 µM) | – | MIC (Escherichia coli [13]): 1 µg/mL (≈ 1.37 µM)
10 | CC(=O)OCC1=C(C(=O)O)N2C(=O)[C@@H](NC(=O)COc3ccccc3)C2SC1 (some centres undefined) | – | – | – | – | – | – | – | – | MIC (Staphylococcus aureus [23]): 0.5 µg/mL (≈ 1.23 µM); MIC (Streptococcus pneumoniae [24]): 0.25 µg/mL (≈ 0.615 µM); MIC (Proteus mirabilis): 64 µg/mL (≈ 157 µM); MIC (Staphylococcus aureus [25]): > 128 µg/mL; MIC (Enterococcus faecalis): 64 µg/mL (≈ 157 µM); MIC (Pseudomonas aeruginosa [26]): > 128 µg/mL; MIC (Streptococcus pyogenes [27]): 0.063 µg/mL (≈ 0.155 µM); MIC (Escherichia coli [28]): > 128 µg/mL; MIC (Proteus vulgaris [29]): > 128 µg/mL; MIC (Citrobacter freundii): > 128 µg/mL; MIC (Enterobacter cloacae [30]): > 128 µg/mL; MIC (Staphylococcus aureus [31]): 0.25 µg/mL (≈ 0.615 µM); MIC (Pseudomonas aeruginosa [32]): > 128 µg/mL; MIC (Escherichia coli [33]): 64 µg/mL (≈ 157 µM); MIC (Serratia marcescens): > 128 µg/mL
11 | O=C(COc1ccccc1)N[C@@H]1C(=O)N2C(C(=O)O)=C(COC(=O)c3cn(-c4ccc(F)cc4)c4cc5c(cc4c3=O)OCO5)CSC12 (some centres undefined) | 64 µg/mL (≈ 95 µM) | – | 1 µg/mL (≈ 1.48 µM) | > 128 µg/mL | – | 2 µg/mL (≈ 2.97 µM) | – | 64 µg/mL (≈ 95 µM) | MIC (Proteus vulgaris [34]): 64 µg/mL (≈ 95 µM)
12 | CCn1cc(C(=O)OCC2=C(C(=O)O)N3C(=O)[C@@H](NC(=O)COc4ccccc4)C3SC2)c(=O)c2cc(F)c(N3CCN(C=O)CC3)cc21 (some centres undefined) | 2 µg/mL (≈ 2.88 µM) | 4 µg/mL (≈ 5.77 µM) | – | 128 µg/mL (≈ 185 µM) | – | – | – | 8 µg/mL (≈ 11.5 µM) | MIC (Escherichia coli [13]): 128 µg/mL (≈ 185 µM); MIC (Enterobacter cloacae [35]): 2 µg/mL (≈ 2.88 µM)
